pIC50: −log10 of the molar value. The source made the active and inactive calls.
Assays:
HepG2 = assay: Cytotoxicity against human HepG2 cells after 24 hrs by CellTiter assay; format: cell-based; conditions: HepG2, 24 h
Summary of the method: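 HepG2 cells (passage 27–33) in MEM with 10% FBS, L-glutamine and NEAA, seeded at 1×10^4 per well. Treated next day with compounds at 0.1–100 µM (or 0.1–25 µmol/L), triplicates, <1% DMSO, for 24 h at 37 °C, 5% CO2. MTS reagent added for 2 h, absorbance read at 490 nm. IC50 taken against untreated (100%) and 10% DMSO (0%) controls.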

Lichtheimia corymbifera [1] = assay: Antifungal activity against Absidia corymbifera 272 after 24 hrs by broth microdilution method; format: functional; conditions: Lichtheimia corymbifera, 272, 24 h
Summary of the method: (§1)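 Broth microdilution in RPMI 1640 with glutamine, fluconazole as reference. For yeasts, MIC is ≥80% growth reduction (IC80) versus control. For filamentous fungi, the value is expressed as IC50. Readings at 24 and 48 h.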

[2] = system: Mycobacterium tuberculosis; assay: Antimycobacterial activity against Mycobacterium tuberculosis H37Rv My 331/88 after 21 days; format: functional; conditions: H37Rv My 331/88, 504 h
Summary of the method: (§2)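 Micromethod MIC in Šula's semisynthetic medium at 37 °C. Compounds added in DMSO at 1000 down to 0.032 µmol/L. Isoniazid standard in sterile water at 0.5–250 µmol/L. Inocula: H37Rv 10^3, M. avium 10^5, M. kansasii 10^4. Read at 14 and 21 d, plus 7 d for M. kansasii.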

Staphylococcus aureus [3] = assay: Antibacterial activity against Staphylococcus aureus CCM 4516/08 after 24 hrs by broth microdilution method; format: functional; conditions: CCM 4516/08, 24 h
Summary of the method: (§3)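 Broth microdilution in Mueller–Hinton broth, compounds dissolved in DMSO, tested over a dilution series from 500 downward. MIC taken as ≥95% growth reduction (IC95) versus drug-free control. Benzylpenicillin comparator. Readings at 24 and 48 h.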

Pichia kudriavzevii [4] = assay: Antifungal activity against Candida krusei E28 after 48 hrs by broth microdilution method; format: functional; conditions: E28, 48 h; summary of the method: as §1
Pseudomonas aeruginosa = assay: Antibacterial activity against Pseudomonas aeruginosa CCM 1961 at 500 micromol/L after 24 to 48 hrs by broth microdilution method; format: functional, organism-based; summary of the method: as §3
Lichtheimia corymbifera [5] = assay: Antifungal activity against Absidia corymbifera 272 after 48 hrs by broth microdilution method; format: functional; conditions: Lichtheimia corymbifera, 272, 48 h; summary of the method: as §1
Mycobacterium avium [6] = assay: Antimycobacterial activity against isoniazid, rifampicin, ethambutol and ofloxacin-resistant Mycobacterium avium My 330/88 after 21 days; format: functional; conditions: My 330/88, 504 h; summary of the method: as §2
Mycobacterium kansasii [7] = assay: Antimycobacterial activity against Mycobacterium kansasii My 235/80 after 14 days; format: functional; conditions: My 235/80, 336 h; summary of the method: as §2
Trichosporon asahii [8] = assay: Antifungal activity against Trichosporon asahii 1188 after 48 hrs by broth microdilution method; format: functional; conditions: Trichosporon asahii, 1188, 48 h; summary of the method: as §1
Escherichia coli = assay: Antibacterial activity against Escherichia coli CCM 4517 at 500 micromol/L after 24 to 48 hrs by broth microdilution method; format: functional, organism-based; summary of the method: as §3
[9] = system: Staphylococcus epidermidis; assay: Antibacterial activity against Staphylococcus epidermidis H 6966/08 after 24 hrs by broth microdilution method; format: functional; conditions: H 6966/08, 24 h; summary of the method: as §3
Pichia kudriavzevii [10] = assay: Antifungal activity against Candida krusei E28 after 24 hrs by broth microdilution method; format: functional; conditions: E28, 24 h; summary of the method: as §1
Enterococcus sp. = assay: Antibacterial activity against Enterococcus sp. J 14365/08 at 500 micromol/L after 24 to 48 hrs by broth microdilution method; format: functional, organism-based; summary of the method: as §3
Trichosporon asahii [11] = assay: Antifungal activity against Trichosporon asahii 1188 after 24 hrs by broth microdilution method; format: functional; conditions: Trichosporon asahii, 1188, 24 h; summary of the method: as §1
[12] = system: Staphylococcus epidermidis; assay: Antibacterial activity against Staphylococcus epidermidis H 6966/08 after 48 hrs by broth microdilution method; format: functional; conditions: H 6966/08, 48 h; summary of the method: as §3
Staphylococcus aureus [13] = assay: Antibacterial activity against Staphylococcus aureus CCM 4516/08 after 48 hrs by broth microdilution method; format: functional; conditions: CCM 4516/08, 48 h; summary of the method: as §3
[14] = system: Mycobacterium tuberculosis; assay: Antimycobacterial activity against Mycobacterium tuberculosis H37Rv My 331/88 after 14 days; format: functional; conditions: H37Rv My 331/88, 336 h; summary of the method: as §2
[15] = system: Trichophyton mentagrophytes; assay: Antifungal activity against Trichophyton mentagrophytes 445 after 120 hrs by broth microdilution method; format: functional; conditions: Trichophyton mentagrophytes, 445, 120 h
Summary of the method: (§4)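 Filamentous dermatophyte tested by broth microdilution in RPMI 1640 with glutamine, fluconazole as reference. Value expressed as IC50 relative to growth control. Read at 72 and 120 h.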

Candida tropicalis = assay: Antifungal activity against Candida tropicalis 156 at 500 micromol/L after 24 to 48 hrs by broth microdilution method; format: functional, organism-based; summary of the method: as §1
Mycobacterium kansasii [16] = assay: Antimycobacterial activity against Mycobacterium kansasii 6509/96 after 7 days; format: functional; conditions: 6509/96, 168 h; summary of the method: as §2
Candida albicans [17] = assay: Antifungal activity against Candida albicans ATCC 44859 after 48 hrs by broth microdilution method; format: functional; conditions: ATCC 44859, 48 h; summary of the method: as §1
Mycobacterium avium [18] = assay: Antimycobacterial activity against isoniazid, rifampicin, ethambutol and ofloxacin-resistant Mycobacterium avium My 330/88 after 14 days; format: functional; conditions: My 330/88, 336 h; summary of the method: as §2
Candida albicans [19] = assay: Antifungal activity against Candida albicans ATCC 44859 after 24 hrs by broth microdilution method; format: functional; conditions: ATCC 44859, 24 h; summary of the method: as §1
Mycobacterium kansasii [20] = assay: Antimycobacterial activity against Mycobacterium kansasii 6509/96 after 14 days; format: functional; conditions: 6509/96, 336 h; summary of the method: as §2
Mycobacterium kansasii [21] = assay: Antimycobacterial activity against Mycobacterium kansasii My 235/80 after 7 days; format: functional; conditions: My 235/80, 168 h; summary of the method: as §2
Klebsiella pneumoniae [22] = assay: Antibacterial activity against ESBL-positive Klebsiella pneumoniae J 14368/08 at 500 micromol/L after 24 to 48 hrs by broth microdilution method; format: functional, organism-based; summary of the method: as §3
Staphylococcus aureus [23] = assay: Antibacterial activity against methicillin-resistant Staphylococcus aureus H 5996/08 after 24 hrs by broth microdilution method; format: functional; conditions: H 5996/08, 24 h; summary of the method: as §3
Mycobacterium kansasii [24] = assay: Antimycobacterial activity against Mycobacterium kansasii 6509/96 after 21 days; format: functional; conditions: 6509/96, 504 h; summary of the method: as §2
Aspergillus fumigatus [25] = assay: Antifungal activity against Aspergillus fumigatus 231 after 48 hrs by broth microdilution method; format: functional; conditions: Aspergillus fumigatus, 231, 48 h; summary of the method: as §1
Klebsiella pneumoniae [26] = assay: Antibacterial activity against Klebsiella pneumoniae D 11750/08 at 500 micromol/L after 24 to 48 hrs by broth microdilution method; format: functional, organism-based; summary of the method: as §3
Aspergillus fumigatus [27] = assay: Antifungal activity against Aspergillus fumigatus 231 after 24 hrs by broth microdilution method; format: functional; conditions: Aspergillus fumigatus, 231, 24 h; summary of the method: as §1
[28] = system: Trichophyton mentagrophytes; assay: Antifungal activity against Trichophyton mentagrophytes 445 after 72 hrs by broth microdilution method; format: functional; conditions: Trichophyton mentagrophytes, 445, 72 h; summary of the method: as §4
Staphylococcus aureus [29] = assay: Antibacterial activity against methicillin-resistant Staphylococcus aureus H 5996/08 after 48 hrs by broth microdilution method; format: functional; conditions: H 5996/08, 48 h; summary of the method: as §3
Mycobacterium kansasii [30] = assay: Antimycobacterial activity against Mycobacterium kansasii My 235/80 after 21 days; format: functional; conditions: My 235/80, 504 h; summary of the method: as §2
Nakaseomyces glabratus = assay: Antifungal activity against Candida glabrata 20/I at 500 micromol/L after 24 to 48 hrs by broth microdilution method; format: functional, organism-based; summary of the method: as §1

CCOP(=O)(OCC)Oc1ccc(Cl)cc1C(=O)Nc1ccc(C(F)(F)F)cc1
2 µM: MIC (Mycobacterium kansasii [7]) | MIC (Mycobacterium kansasii [16]) | MIC (Mycobacterium kansasii [20]) | MIC (Mycobacterium kansasii [24]) | MIC (Mycobacterium kansasii [30])
> 250 µM: MIC50 (Lichtheimia corymbifera [1]) | MIC80 (Pichia kudriavzevii [4]) | MIC50 (Lichtheimia corymbifera [5]) | MIC80 (Candida albicans [17]) | MIC50 (Aspergillus fumigatus [25]) | MIC50 (Aspergillus fumigatus [27])
31.2 µM: MIC95 (Staphylococcus aureus [3]) | MIC95 [9] | MIC95 [12] | MIC95 (Staphylococcus aureus [13]) | MIC50 [15] | MIC50 [28]
62.5 µM: MIC95 (Staphylococcus aureus [23]) | MIC95 (Staphylococcus aureus [29])
5.63: pIC50 (HepG2)
250 µM: MIC80 (Trichosporon asahii [8])
4 µM: MIC (Mycobacterium avium [6]) | MIC (Mycobacterium avium [18])
inactive: Activity (Pseudomonas aeruginosa) | Activity (Escherichia coli) | Activity (Enterococcus sp.) | Activity (Candida tropicalis) | Activity (Klebsiella pneumoniae [22]) | Activity (Klebsiella pneumoniae [26]) | Activity (Nakaseomyces glabratus)
1 µM: MIC [2] | MIC [14] | MIC (Mycobacterium kansasii [21])
125 µM: MIC80 (Pichia kudriavzevii [10]) | MIC80 (Trichosporon asahii [11]) | MIC80 (Candida albicans [19])

CCOP(=O)(OCC)Oc1ccc(Br)cc1C(=O)Nc1ccc(Cl)c(Cl)c1
4 µM: MIC (Mycobacterium kansasii [7]) | MIC (Mycobacterium kansasii [20]) | MIC (Mycobacterium kansasii [24]) | MIC (Mycobacterium kansasii [30])
inactive: Activity (Pseudomonas aeruginosa) | Activity (Escherichia coli) | Activity (Enterococcus sp.) | Activity (Candida tropicalis) | Activity (Klebsiella pneumoniae [22]) | Activity (Klebsiella pneumoniae [26]) | Activity (Nakaseomyces glabratus)
> 500 µM: MIC50 (Lichtheimia corymbifera [1]) | MIC80 (Pichia kudriavzevii [4]) | MIC50 (Lichtheimia corymbifera [5]) | MIC80 (Trichosporon asahii [8]) | MIC80 (Pichia kudriavzevii [10]) | MIC80 (Trichosporon asahii [11]) | MIC95 [12] | MIC95 (Staphylococcus aureus [13]) | MIC50 [15] | MIC80 (Candida albicans [17]) | MIC80 (Candida albicans [19]) | MIC50 (Aspergillus fumigatus [25]) | MIC50 (Aspergillus fumigatus [27]) | MIC50 [28] | MIC95 (Staphylococcus aureus [29])
1 µM: MIC [2] | MIC [14]
500 µM: MIC95 (Staphylococcus aureus [3]) | MIC95 [9] | MIC95 (Staphylococcus aureus [23])
16 µM: MIC (Mycobacterium avium [6]) | MIC (Mycobacterium avium [18])
2 µM: MIC (Mycobacterium kansasii [16]) | MIC (Mycobacterium kansasii [21])
5.69: pIC50 (HepG2)
